In paper PMC8496042 (RSC Chemical Biology, 2021):

Target: T1, PAP(248–286) (Homo sapiens, UniProt P15309)
T1 sequence (P15309 248-286): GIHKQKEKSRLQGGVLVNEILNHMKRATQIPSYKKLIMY
Test: isothermal titration calorimetry
Type: binding
Method in brief: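 Freshly prepared monomeric peptide (600 μM) in deionized water brought to 1× PBS was titrated from the syringe into a low-volume nano-ITC cell holding the test compound (80 μM). The compound was neutralised with NaOH to physiological pH and diluted in water/PBS. Both solutions were degassed 10 min at 37 °C. Heats and enthalpies were fitted with an independent binding model.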

- Kd: 8.59 µM
SMILES: O=C1O[C@H]([C@@H](O)CO)C(O)=C1O [ascorbic acid]
